Experimental data taken from ChEMBL document CHEMBL3779892, “Increasing the binding affinity of VEGFR-2 inhibitors by extending their hydrophobic interaction with the active site: Design, synthesis and biological evaluation of 1-substituted-4-(4-methoxybenzyl)phthalazine derivatives” (Eur J Med Chem, 2016).

Key:
Type in all cases: functional
[1] = Growth inhibition of human BT549 cells at 10 uM after 48 hrs by sulforhodamine B assay; conditions: BT-549, 48 h, read-out: GI
Outline: (§1)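 Run at NCI on the 60-line panel. Cells grown in RPMI 1640 with 5% FBS and 2 mM L-glutamine, plated at 5000–40,000 cells/well by doubling time, and held 24 h at 37 °C before dosing. Drug (DMSO stock) given at a single final 10 µM in triplicate wells for 48 h. Adherent cells fixed with cold TCA (10% final), suspension cells with 16% TCA. SRB stain read at 515 nm. Percent growth from Tz, C and Ti.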

[2] = system: T47D; assay: Growth inhibition of human T47D cells at 10 uM after 48 hrs by sulforhodamine B assay; conditions: read-out: GI
Outline: (§2)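 NCI-60 panel, adherent cells grown in RPMI 1640 with 5% FBS and 2 mM L-glutamine, plated at 5000–40,000 cells/well and preincubated 24 h at 37 °C, 5% CO2. 10 µM final compound from DMSO stock, triplicate wells, 48 h. Fixed with cold TCA (10% final, 60 min, 4 °C) and stained with 0.4% SRB. Absorbance read at 515 nm; growth calculated against time-zero and control wells.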

[3] = system: MDA-MB-231; assay: Growth inhibition of human MDA-MB-231 cells at 10 uM after 48 hrs by sulforhodamine B assay; conditions: MDA-MB-231, 48 h, read-out: GI; outline: as §1
[4] = system: CCRF-CEM; assay: Growth inhibition of human CCRF-CEM cells at 10 uM after 48 hrs by sulforhodamine B assay; conditions: read-out: GI; outline: as §1
[5] = system: K562; assay: Growth inhibition of human K562 cells at 10 uM after 48 hrs by sulforhodamine B assay; conditions: K562, 48 h, read-out: GI; outline: as §1
[6] = Growth inhibition of human MOLT4 cells at 10 uM after 48 hrs by sulforhodamine B assay; conditions: MOLT-4, 48 h, read-out: GI; outline: as §1
[7] = system: NCI-H460; assay: Growth inhibition of human NCI-H460 cells at 10 uM after 48 hrs by sulforhodamine B assay; conditions: NCI-H460, 48 h, read-out: GI; outline: as §1
[8] = Growth inhibition of human COLO205 cells at 10 uM after 48 hrs by sulforhodamine B assay; conditions: COLO 205, 48 h, read-out: GI; outline: as §1
[9] = system: HT-29; assay: Growth inhibition of human HT-29 cells at 10 uM after 48 hrs by sulforhodamine B assay; conditions: HT-29, 48 h, read-out: GI; outline: as §1
[10] = Growth inhibition of human SNB19 cells at 10 uM after 48 hrs by sulforhodamine B assay; conditions: SNB-19, 48 h, read-out: GI; outline: as §1
[11] = system: U-251; assay: Growth inhibition of human U251 cells at 10 uM after 48 hrs by sulforhodamine B assay; conditions: U-251, 48 h, read-out: GI; outline: as §2
[12] = system: Malme-3M; assay: Growth inhibition of human MALME-3M cells at 10 uM after 48 hrs by sulforhodamine B assay; conditions: read-out: GI; outline: as §1
[13] = Growth inhibition of human IGROV1 cells at 10 uM after 48 hrs by sulforhodamine B assay; conditions: IGROV-1, 48 h, read-out: GI; outline: as §1
[14] = Growth inhibition of human OVCAR3 cells at 10 uM after 48 hrs by sulforhodamine B assay; conditions: OVCAR-3, 48 h, read-out: GI; outline: as §1
[15] = Growth inhibition of human OVCAR4 cells at 10 uM after 48 hrs by sulforhodamine B assay; conditions: OVCAR-4, 48 h, read-out: GI; outline: as §1
[16] = Growth inhibition of human OVCAR8 cells at 10 uM after 48 hrs by sulforhodamine B assay; conditions: OVCAR-8, 48 h, read-out: GI; outline: as §1
[17] = Growth inhibition of human SKOV3 cells at 10 uM after 48 hrs by sulforhodamine B assay; conditions: SK-OV-3, 48 h, read-out: GI; outline: as §1
[18] = system: 786-0; assay: Growth inhibition of human 786-0 cells at 10 uM after 48 hrs by sulforhodamine B assay; conditions: 786-0, 48 h, read-out: GI; outline: as §1
[19] = system: A498; assay: Growth inhibition of human A498 cells at 10 uM after 48 hrs by sulforhodamine B assay; conditions: A498, 48 h, read-out: GI; outline: as §1
[20] = system: SN12C; assay: Growth inhibition of human SN12C cells at 10 uM after 48 hrs by sulforhodamine B assay; conditions: read-out: GI; outline: as §1
[21] = Growth inhibition of human TK10 cells at 10 uM after 48 hrs by sulforhodamine B assay; conditions: TK-10, 48 h, read-out: GI; outline: as §2
[22] = Growth inhibition of human UO31 cells at 10 uM after 48 hrs by sulforhodamine B assay; conditions: UO-31, 48 h, read-out: GI; outline: as §2
[23] = system: MCF7; assay: Growth inhibition of human MCF7 cells at 10 uM after 48 hrs by sulforhodamine B assay; conditions: MCF7, 48 h, read-out: GI; outline: as §1

Row | SMILES | inhibition of growth at 10 µM [1] | inhibition of growth at 10 µM [2] | inhibition of growth at 10 µM [3] | inhibition of growth at 10 µM [4] | inhibition of growth at 10 µM [5] | inhibition of growth at 10 µM [6] | inhibition of growth at 10 µM [7] | inhibition of growth at 10 µM [8] | inhibition of growth at 10 µM [9] | inhibition of growth at 10 µM [10] | inhibition of growth at 10 µM [11] | inhibition of growth at 10 µM [12] | inhibition of growth at 10 µM [13] | inhibition of growth at 10 µM [14] | inhibition of growth at 10 µM [15] | inhibition of growth at 10 µM [16] | inhibition of growth at 10 µM [17] | inhibition of growth at 10 µM [18] | inhibition of growth at 10 µM [19] | inhibition of growth at 10 µM [20] | further results
1 | COc1ccc(Cc2nnc(Nc3cccc(OC)c3)c3ccccc23)cc1 | < 30% | 30% | 37% | < 30% | < 30% | < 30% | < 30% | < 30% | < 30% | 30% | < 30% | < 30% | 33% | < 30% | < 30% | < 30% | < 30% | < 30% | < 30% | < 30% | inhibition of growth at 10 µM [21]: < 30%; inhibition of growth at 10 µM [22]: 57%; inhibition of growth at 10 µM [23]: < 30%
2 | COc1ccc(Cc2nnc(Nc3ccc(Cl)cc3)c3ccccc23)cc1 | < 30% | 44% | 36% | 46% | 48% | 48% | 45% | < 30% | 50% | 38% | 38% | < 30% | 36% | 40% | 33% | 35% | < 30% | 43% | 53% | 50% | inhibition of growth at 10 µM [21]: 52%; inhibition of growth at 10 µM [22]: 68%; inhibition of growth at 10 µM [23]: 36%
3 | COc1ccc(Cc2nnc(Nc3ccc(NC(=O)Nc4cccc(Cl)c4)cc3)c3ccccc23)cc1 | < 30% | 39% | < 30% | 41% | 30% | < 30% | < 30% | < 30% | < 30% | < 30% | < 30% | < 30% | < 30% | < 30% | < 30% | < 30% | < 30% | 35% | < 30% | < 30% | inhibition of growth at 10 µM [21]: < 30%; inhibition of growth at 10 µM [22]: < 30%; inhibition of growth at 10 µM [23]: < 30%
4 | COc1ccc(Cc2nnc(Nc3ccc(C#N)cc3)c3ccccc23)cc1 | < 30% | 50% | < 30% | < 30% | < 30% | < 30% | < 30% | < 30% | < 30% | < 30% | < 30% | < 30% | < 30% | < 30% | < 30% | < 30% | < 30% | < 30% | 30% | < 30% | inhibition of growth at 10 µM [21]: < 30%; inhibition of growth at 10 µM [22]: 49%; inhibition of growth at 10 µM [23]: < 30%
